How the values were obtained:
Assay type in all cases: cell-based
[1] = molecular target: T1, Neuronal acetylcholine receptor subunit alpha-7 (Homo sapiens, UniProt P36544); assay: Displacement of [125I]alpha-bungarotoxin from human alpha-7 nAChR expressed in SH-SY5Y cells
Outline: (§1)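 Membrane homogenates from a clonal cell line stably expressing human α7 nAChR. Radioligand was [125I]α-bungarotoxin at 0.2 nM in 140 mM NaCl, 1 mM EDTA, 50 mM Tris-HCl, pH 7.4. Nonspecific binding was defined with 10 μM nicotine. Ki came from non-linear regression fits by Cheng-Prusoff. Mean ± SEM of four experiments, triplicate samples, from at least two membrane preparations.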

[2] = molecular target: Neuronal acetylcholine receptor; alpha4/beta2 (Homo sapiens, UniProt P17787+P43681); assay: Displacement of [3H]cytisine from human alpha-4-beta-2 nAChR expressed in SH-EP1 cells
Neuronal acetylcholine receptor; alpha4/beta2, sequence (P17787 whole entry): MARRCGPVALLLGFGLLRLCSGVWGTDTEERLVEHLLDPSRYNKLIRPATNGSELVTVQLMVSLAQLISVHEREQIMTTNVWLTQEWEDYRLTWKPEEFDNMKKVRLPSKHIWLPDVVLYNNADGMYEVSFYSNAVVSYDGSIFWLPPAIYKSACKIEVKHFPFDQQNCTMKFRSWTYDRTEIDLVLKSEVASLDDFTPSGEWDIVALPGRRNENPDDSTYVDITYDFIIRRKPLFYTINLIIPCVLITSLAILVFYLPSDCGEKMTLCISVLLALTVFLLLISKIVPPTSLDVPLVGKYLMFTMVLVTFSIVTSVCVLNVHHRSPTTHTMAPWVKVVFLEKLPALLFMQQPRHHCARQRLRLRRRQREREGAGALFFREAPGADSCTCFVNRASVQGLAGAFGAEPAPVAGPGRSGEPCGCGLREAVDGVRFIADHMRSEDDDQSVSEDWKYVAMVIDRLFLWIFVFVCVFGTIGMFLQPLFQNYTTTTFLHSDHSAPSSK
Neuronal acetylcholine receptor; alpha4/beta2, sequence (P43681 whole entry): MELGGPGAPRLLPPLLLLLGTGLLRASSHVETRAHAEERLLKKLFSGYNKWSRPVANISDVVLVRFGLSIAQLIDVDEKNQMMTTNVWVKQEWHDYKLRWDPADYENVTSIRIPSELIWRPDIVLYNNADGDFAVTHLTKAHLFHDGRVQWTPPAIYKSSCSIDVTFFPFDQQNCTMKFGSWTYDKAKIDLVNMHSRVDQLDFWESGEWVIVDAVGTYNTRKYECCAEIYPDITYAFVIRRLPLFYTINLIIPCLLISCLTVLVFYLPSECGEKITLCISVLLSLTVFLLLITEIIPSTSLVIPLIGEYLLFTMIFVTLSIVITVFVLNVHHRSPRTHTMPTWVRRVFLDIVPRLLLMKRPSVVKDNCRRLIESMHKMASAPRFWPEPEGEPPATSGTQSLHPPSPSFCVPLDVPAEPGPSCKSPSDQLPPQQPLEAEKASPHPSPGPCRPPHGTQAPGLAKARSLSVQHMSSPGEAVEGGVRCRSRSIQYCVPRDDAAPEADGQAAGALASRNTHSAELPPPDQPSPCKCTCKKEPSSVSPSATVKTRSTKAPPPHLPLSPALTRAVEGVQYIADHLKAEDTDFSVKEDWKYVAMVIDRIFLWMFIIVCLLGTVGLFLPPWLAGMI
Outline: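 Radioligand displacement used membrane homogenates from a clonal cell line stably expressing human α4β2 nAChR. [3H]cytisine was at 1 nM in saline of 120 mM NaCl, 5 mM KCl, 1 mM MgCl2, 2.5 mM CaCl2, 50 mM Tris, pH 7.0. Nonspecific binding was defined with 10 μM nicotine. Ki was obtained from regression fits by Cheng-Prusoff. Mean ± SEM of four experiments in triplicate.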

[3] = molecular target: T1, Neuronal acetylcholine receptor subunit alpha-7; assay: Inhibition of 0.2 nM [125I]alpha-bungarotoxin binding to human alpha-7 nAChR expressed in SH-SY5Y cells; outline: as §1

T1 sequence (P36544 whole entry): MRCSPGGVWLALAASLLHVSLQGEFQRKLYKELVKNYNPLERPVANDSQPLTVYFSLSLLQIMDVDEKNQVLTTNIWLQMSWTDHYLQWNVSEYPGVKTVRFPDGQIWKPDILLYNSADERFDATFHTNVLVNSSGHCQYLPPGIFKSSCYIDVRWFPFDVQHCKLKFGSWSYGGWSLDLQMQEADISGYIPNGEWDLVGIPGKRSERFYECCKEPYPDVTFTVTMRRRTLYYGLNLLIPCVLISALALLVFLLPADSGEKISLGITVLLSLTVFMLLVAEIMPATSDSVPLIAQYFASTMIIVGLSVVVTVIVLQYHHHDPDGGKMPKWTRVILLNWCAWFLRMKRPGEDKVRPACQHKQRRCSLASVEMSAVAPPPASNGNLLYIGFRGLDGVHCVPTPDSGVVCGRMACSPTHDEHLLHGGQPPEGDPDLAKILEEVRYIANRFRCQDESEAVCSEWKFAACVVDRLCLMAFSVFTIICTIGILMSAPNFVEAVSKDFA

SMILES	IC50 [1]	Ki [1]	IC50 [2]	Ki [2]	inhibition [3]
COc1cc2c(cc1O)C[C@H]1c3c(cc(O)c(OC)c3-2)CCN1C [BOLDINE]	81 µM	67 µM	10 µM	3 µM	
COc1cc2c(cc1O)C[C@H]1c3c(c(Br)c(O)c(OC)c3-2)CCN1C [3-BROMOBOLDINE]	100 µM	83 µM	99 µM	30 µM	91%
COc1cc2c(cc1OC)-c1c(OC)c(OC)cc3c1[C@H](C2)[N+](C)(C)CC3 [GLAUCINE METHIODIDE]	21 µM	18 µM	34 µM	10 µM	
COc1cc2c(cc1O)C[C@H]1c3c(cc(O)c(OC)c3-2)CC[N+]1(C)C [BOLDINE METHIODIDE]	18 µM	15 µM	8.2 µM	2.5 µM	
COc1cc2c(cc1OC)-c1c(OC)c(O)cc3c1[C@H](C2)[N+](C)(C)CC3 [PREDICENTRINE METHIODIDE]	27 µM	21 µM	3.2 µM	0.97 µM	
COc1cc2c(cc1O)C[C@H]1c3c(cc(OC)c(OC)c3-2)CC[N+]1(C)C	12 µM	10 µM	3 µM	0.91 µM	
COc1cc2c(c(Br)c1O)C[C@H]1c3c(c(Br)c(O)c(OC)c3-2)CCN1C	114 µM	95 µM	101 µM	31 µM	85%

— ChEMBL document CHEMBL1143040, “Aporphine metho salts as neuronal nicotinic acetylcholine receptor blockers” (Bioorg Med Chem, 2007)
